Calls of active or inactive are those of the source. No cut-off for these calls is given here.
Assays:
Mus musculus [1] = test: Anticonvulsant activity in ip dosed albino mouse assessed as protection against maximal electroshock-induced seizures after 0.5 hrs; type: functional; conditions: read-out: MED
Mus musculus [2] = test: Anticonvulsant activity in ip dosed albino mouse assessed as protection against maximal electroshock-induced seizures after 4 hrs; type: functional; conditions: read-out: MED
Mus musculus [3] = test: Neurotoxicity in ip dosed albino mouse after 0.5 hrs by rotorod test; type: toxicity, organism-based; conditions: in vivo
Method in brief: (§1)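 Swiss mice, four per dose, received 30, 100 or 300 mg/kg i.p. and were placed on a rotorod at 0.5 and 4 h. Neurotoxicity meant failure to keep balance for 1 min. The value reported is the minimum dose affecting half or more of the mice.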

Mus musculus [4] = test: Neurotoxicity in albino mouse at 300 mg/kg, ip after 4 hrs by rotorod test; type: toxicity, organism-based; design: dose 300 mg/kg, route intraperitoneal; conditions: in vivo; method in brief: as §1
Mus musculus [5] = test: Anticonvulsant activity in albino mouse assessed as protection against maximal electroshock-induced seizures at 300 mg/kg, ip measured after 4 hrs; type: functional, organism-based; design: dose 300 mg/kg
Mus musculus [6] = test: Anticonvulsant activity in albino mouse assessed as protection against maximal electroshock-induced seizures at 300 mg/kg, ip measured after 0.5 hrs; type: functional, organism-based; design: dose 300 mg/kg
[7] = Neurotoxicity in po dosed albino rat after 2 hrs; type: toxicity, organism-based; conditions: in vivo
Method in brief: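 Rats on oral fixed-dose testing (30 or 50 mg/kg) were scored for motor impairment in parallel with seizure testing, at five time points from one quarter hour to 4 h. The rotorod end point was failure to keep equilibrium for 1 min.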

Rattus norvegicus [8] = test: Anticonvulsant activity in po dosed albino rat assessed as protection against maximal electroshock-induced seizures after 2 hrs; type: functional
Rattus norvegicus [9] = test: Anticonvulsant activity in po dosed albino rat assessed as protection against pentylenetetrazole-induced seizure after 2 hrs; type: functional
Mus musculus [10] = test: Anticonvulsant activity in ip dosed albino mouse assessed as protection against 6 Hz electroshock-induced seizures after 1 hr; type: functional
[11] = Protective index, ratio of TD50 for neurotoxicity to ED50 for protection against pentylenetetrazole-induced seizure in albino rat after 2 hrs; type: toxicity, organism-based; conditions: in vivo, read-out: Ratio TD50/ED50
Method in brief: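 Groups of eight rats were dosed orally at the previously estimated time of peak effect, at several doses, until at least three points fell within 10–90% protection or minimal neurotoxicity. ED50 and TD50 with 95% confidence limits came from regression of the plotted data. Protective index was calculated as TD50/ED50.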

Mus musculus [12] = test: Neurotoxicity in albino mouse at 300 mg/kg, ip after 0.5 hrs by rotorod test; type: toxicity, organism-based; design: dose 300 mg/kg, route intraperitoneal; conditions: in vivo
Method in brief: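 Swiss mice (25–30 g), four per dose, got 30, 100 or 300 mg/kg i.p. and were checked on the rotorod at 0.5 and 4 h. Motor impairment meant failure to keep equilibrium on the rod for 1 min. The value is the minimum dose at which half or more of the mice were impaired.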

[13] = Neurotoxicity in po dosed albino mouse after 1 hr; type: toxicity, organism-based; conditions: in vivo
Mus musculus [14] = test: Neurotoxicity in ip dosed albino mouse after 4 hrs by rotorod test; type: toxicity, organism-based; conditions: in vivo; method in brief: as §1
Rattus norvegicus [15] = test: Anticonvulsant activity in Wistar rat assessed as inhibition of GABA-induced seizures measuring minimum GABA level per 100 mg whole brain required for 50 % inhibition at 30 mg/kg, po for 7 days (reference value: 51.5 +/- 2.60 ug/100 mg brain); type: functional
Method in brief: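 Adult Wistar rats in groups of six were dosed orally at 30 mg/kg for 7 days. Whole-brain GABA was then measured enzymatically in ethanol extracts as µg/100 mg tissue. Values are mean ± SEM of six rats versus control (Student's t test).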

Rattus norvegicus [16] = test: Anticonvulsant activity in Wistar rat assessed as inhibition of GABA-induced seizures measuring minimum GABA level per 100 mg whole brain required for 50 % inhibition at 30 mg/kg, ip as single dose measured after 2 hrs (reference value: 46.4 +/- 5.50 ug/100 mg brain); type: functional; conditions: route intraperitoneal
Rattus norvegicus [17] = test: Hepatotoxicity in albino rat assessed as change in SGPT level at 25 mg/kg, po for 14 days (reference value: 46.1+/-5.25 units/ml); type: toxicity, organism-based; design: dose 25 mg/kg, route oral; conditions: in vivo, 336 h
Rattus norvegicus [18] = test: Hepatotoxicity in albino rat assessed as change in SGOT level at 25 mg/kg, po for 14 days (reference value: 74.2+/-5.95 units/ml); type: toxicity, organism-based; design: dose 25 mg/kg, route oral; conditions: in vivo, 336 h
in vivo = conditions: albino, rat
Rattus norvegicus [19] = test: Anticonvulsant activity in po dosed albino rat assessed as protection against maximal electroshock-induced seizures after 1 hr; type: functional
[20] = Neurotoxicity in po dosed albino rat after 1 hr; type: toxicity, organism-based; conditions: in vivo
Rattus norvegicus [21] = test: Anticonvulsant activity in po dosed albino rat assessed as protection against pentylenetetrazole-induced seizure after 1 hr; type: functional

SMILES	minimal effective dose (Mus musculus [1]) [mg/kg]	MTC (Mus musculus [3]) [mg/kg]	Activity (Mus musculus [4])	Activity (Mus musculus [5])	Activity (Mus musculus [6])	also measured
Cc1nc2ccccc2c(=O)n1C(=S)NC(=O)Nc1nc2cc(Cl)ccc2s1	100	100	Non-toxic	–	–	minimal effective dose (Mus musculus [2]): 300 mg/kg
Cc1ccc2nc(NC(=O)NC(=S)n3c(C)nc4cc(F)ccc4c3=O)sc2c1	–	–	–	inactive	inactive	–
Cc1nc2cc(F)ccc2c(=O)n1C(=S)NC(=O)Nc1nc2ccc(Br)cc2s1	300	300	Non-toxic	inactive	–	–
Cc1nc2ccccc2c(=O)n1C(=S)NC(=O)Nc1nc2c(Cl)cccc2s1	–	300	Non-toxic	inactive	inactive	–
Cc1nc2cc(F)ccc2c(=O)n1C(=S)NC(=O)Nc1nc2c(Br)cccc2s1	300	300	Non-toxic	inactive	–	–
Cc1nc2cc(F)ccc2c(=O)n1C(=S)NC(=O)Nc1nc2ccc(O)cc2s1	–	–	–	inactive	inactive	–
Cc1nc2cc(Cl)ccc2c(=O)n1C(=S)NC(=O)Nc1nc2ccc(Cl)cc2s1	100	300	–	–	–	minimal effective dose (Mus musculus [2]): 100 mg/kg
CCC1(C)CC(=O)NC1=O (centres undefined) [ETHOSUXIMIDE]	–	–	Non-toxic	inactive	inactive	TD50 at 2 h [7]: > 3540 µmol/kg; ED50 (Rattus norvegicus [8]): > 3540 µmol/kg; ED50 (Rattus norvegicus [9]): 1180 µmol/kg; ED50 (Mus musculus [10]): 1180 µmol/kg; selectivity ratio at 2 h [11]: > 3; Activity (Mus musculus [12]): Non-toxic; TD50 at 1 h [13]: 2410 µmol/kg
Cc1nc2cc(F)ccc2c(=O)n1C(=S)NC(=O)Nc1nc2cc(Cl)ccc2s1	300	100	–	inactive	–	MTC (Mus musculus [14]): 300 mg/kg
Cc1nc2cc(Cl)ccc2c(=O)n1C(=S)NC(=O)Nc1nc2ccc(F)cc2s1	300	–	–	–	–	minimal effective dose (Mus musculus [2]): 300 mg/kg
COc1ccc2nc(NC(=O)NC(=S)n3c(C)nc4ccccc4c3=O)sc2c1	–	–	–	inactive	inactive	–
Cc1ccc2nc(NC(=O)NC(=S)n3c(C)nc4cc(Cl)ccc4c3=O)sc2c1	–	–	–	inactive	inactive	–
COc1ccc2nc(NC(=O)NC(=S)n3c(C)nc4cc(F)ccc4c3=O)sc2c1	–	–	–	inactive	inactive	–
Cc1nc2ccccc2c(=O)n1C(=S)NC(=O)Nc1nc2ccc(F)cc2s1	30	300	Non-toxic	–	–	minimal effective dose (Mus musculus [2]): 100 mg/kg
Cc1nc2cc(F)ccc2c(=O)n1C(=S)NC(=O)Nc1nc2ccc(Cl)cc2s1	300	100	Non-toxic	inactive	–	–
Cc1nc2ccccc2c(=O)n1C(=S)NC(=O)Nc1nc2ccc(O)cc2s1	–	–	–	inactive	inactive	–

SMILES	minimal effective dose (Mus musculus [1]) [mg/kg]	MTC (Mus musculus [3]) [mg/kg]	Activity (Mus musculus [4])	Activity (Mus musculus [5])	Activity (Mus musculus [6])	also measured
Cc1nc2cc(Cl)ccc2c(=O)n1C(=S)NC(=O)Nc1nc2ccc(O)cc2s1	–	–	–	inactive	inactive	–
CN1C(=O)CC(=O)N(c2ccccc2)c2cc(Cl)ccc21 [CLOBAZAM]	–	–	–	–	–	GABA level (Rattus norvegicus [15]): 110 µg/100 mg brain; Activity (Rattus norvegicus [16]): 101 µg
Cc1nc2cc(F)ccc2c(=O)n1C(=S)NC(=O)Nc1nc2c(Cl)cccc2s1	300	300	Non-toxic	inactive	–	–
O=C1NC(=O)C(c2ccccc2)(c2ccccc2)N1 [PHENYTOIN]	30	100	–	–	–	TD50 at 2 h [7]: > 1980 µmol/kg; ED50 (Rattus norvegicus [8]): 92 µmol/kg; ED50 (Rattus norvegicus [9]): > 3540 µmol/kg; minimal effective dose (Mus musculus [2]): 30 mg/kg; Activity (Rattus norvegicus [17]): 52.6 U/ml; Activity (Rattus norvegicus [18]): 84.1 U/ml; MTC (Mus musculus [14]): 100 mg/kg; selectivity ratio at 2 h (in vivo): > 22
Cc1nc2cc(Cl)ccc2c(=O)n1C(=S)NC(=O)Nc1nc2c(Br)cccc2s1	–	–	–	inactive	inactive	–
Cc1nc2ccccc2c(=O)n1C(=S)NC(=O)Nc1nc2c(Br)cccc2s1	–	–	–	inactive	inactive	–
Cc1nc2cc(F)ccc2c(=O)n1C(=S)NC(=O)Nc1nc2ccc(OC(F)(F)F)cc2s1	–	100	–	–	inactive	minimal effective dose (Mus musculus [2]): 300 mg/kg; MTC (Mus musculus [14]): 300 mg/kg
NC(=O)N1c2ccccc2C=Cc2ccccc21 [CARBAMAZEPINE]	30	100	–	–	–	minimal effective dose (Mus musculus [2]): 100 mg/kg; ED50 (Rattus norvegicus [19]): 15.1 µmol/kg; MTC (Mus musculus [14]): 300 mg/kg; TD50 at 1 h [20]: 1530 µmol/kg; ED50 (Rattus norvegicus [21]): > 1060 µmol/kg
Cc1nc2cc(Cl)ccc2c(=O)n1C(=S)NC(=O)Nc1nc2cc(Cl)ccc2s1	300	–	–	inactive	–	–
Cc1nc2cc(Cl)ccc2c(=O)n1C(=S)NC(=O)Nc1nc2ccc(OC(F)(F)F)cc2s1	100	300	Non-toxic	–	–	minimal effective dose (Mus musculus [2]): 100 mg/kg
Cc1nc2ccccc2c(=O)n1C(=S)NC(=O)Nc1nc2ccc(Br)cc2s1	100	300	Non-toxic	–	–	minimal effective dose (Mus musculus [2]): 300 mg/kg
COc1ccc2nc(NC(=O)NC(=S)n3c(C)nc4cc(Cl)ccc4c3=O)sc2c1	–	–	–	inactive	inactive	–
Cc1nc2cc(Cl)ccc2c(=O)n1C(=S)NC(=O)Nc1nc2ccc(Br)cc2s1	100	300	–	inactive	–	MTC (Mus musculus [14]): 300 mg/kg
Cc1nc2cc(F)ccc2c(=O)n1C(=S)NC(=O)Nc1nc2ccc(F)cc2s1	–	–	–	inactive	inactive	–
Cc1ccc2nc(NC(=O)NC(=S)n3c(C)nc4ccccc4c3=O)sc2c1	300	300	Non-toxic	inactive	–	–
Cc1nc2cc(Cl)ccc2c(=O)n1C(=S)NC(=O)Nc1nc2c(Cl)cccc2s1	300	–	–	inactive	–	MTC (Mus musculus [14]): 300 mg/kg; Activity (Mus musculus [12]): Non-toxic

— ChEMBL document CHEMBL3108729, “Design, synthesis and anticonvulsant evaluation of N-(benzo[d]thiazol-2-ylcarbamoyl)-2-methyl-4-oxoquinazoline-3(4H)-carbothioamide derivatives: a hybrid pharmacophore approach” (Eur J Med Chem, 2013)
